The subject of assay [1] is Mus musculus. Description: Anxiolytic activity against CF1 mouse assessed as suppression of oxotremorine-treated tremors at 7.5 mg/kg. Also on record: dose 7.5 mg/kg. Type of assay: functional, organism-based. The essentials: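 Male CF1 mice were given the test drug i.p. in saline 30 min before oxotremorine 0.5 mg/kg. Each mouse was then placed alone in an acrylic cage for observation of tremor. Values are median (interquartile range), analysed by Kruskal–Wallis then Mann–Whitney U against saline + oxotremorine.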

Assay [2] relates to Mus musculus. The assay is described as follows: Effect on locomotory activity in CF1 mouse assessed as reduction in spontaneous activity at 100 mg/kg. The class given is functional, organism-based. Further details: dose 100 mg/kg. The essentials: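 Male CF1 mice were habituated 10 min in photocell activity cages, then dosed i.p. (n = 10-16). Thirty minutes later crossings were recorded over 15 min. Values are mean ± SEM, analysed by one-way ANOVA then SNK.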

In assay [3] the test system is Mus musculus. The assay is described as follows: Anxiolytic activity against CF1 mouse assessed as suppression of oxotremorine-treated tremors at 3 mg/kg. Also on record: dose 3 mg/kg. The class given is functional, organism-based. The method in brief:
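Mice received treatment i.p. 30 min before oxotremorine 0.5 mg/kg in saline. Each mouse was then placed alone in a transparent cage immediately after injection and tremor was scored. Data given as median (interquartile range); Kruskal–Wallis then Mann–Whitney U against saline + oxotremorine.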

Assay [4] has as its system Mus musculus. Description: Anxiolytic activity against CF1 mouse assessed as reduction in number in crossings at 200 mg/kg after 30 mins by hole-board assay. The class given is functional, organism-based. Also on record: dose 200 mg/kg. The method in brief: (§1)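 Hole-board set 15 cm high and divided into 16 squares, with photocells counting head-dips. Male CF1 mice were dosed i.p. and placed centrally 30 min later under dim light. Over 5 min, head-dips, rearings and squares crossed were counted. Values are mean ± SEM (N = 15), analysed by one-way ANOVA then SNK.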

Assay [5] has as its system Mus musculus. Description: Anxiolytic activity against CF1 mouse assessed as increase in number of rearings at 7.5 mg/kg after 30 mins in presence of ritanserin by hole-board assay. Type of assay: functional, organism-based. Also on record: dose 7.5 mg/kg. The essentials: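 Male CF1 mice received ritanserin 2 mg/kg i.p. in 10% DMSO 30 min before the test drug at 7.5 mg/kg i.p. The 5 min hole-board session began 30 min later, counting head-dips, crossings and rearings. Values are mean ± SEM (N = 8-14), analysed by ANOVA/SNK.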

The test system of assay [6] is Mus musculus. Description: Anxiolytic activity against CF1 mouse assessed as increase in number of rearings at 7.5 mg/kg after 30 mins by hole-board assay. Type of assay: functional, organism-based. Further details: dose 7.5 mg/kg. The essentials: as §1
For assay [7], the system named is Mus musculus. The assay is described as follows: […] of CF1 mouse assessed as reduction in step down latency at 30 mg/kg by passive avoidance test. Type of assay: functional.
In assay [8] the test system is Mus musculus. Description: Effect on long term memory of CF1 mouse assessed as reduction in step down latency at 7.5 mg/kg by passive avoidance test. The class given is functional. The essentials: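 Step-down inhibitory avoidance in male CF1 mice dosed i.p. immediately after training, during which a 0.3 mA foot shock for 15 s followed stepping down. Test step-down latency was recorded 24 h later without shock, with a 300 s cutoff. N = 20 per group; values are median (interquartile range).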

The subject of assay [9] is Mus musculus. Description: Effect on locomotory activity in CF1 mouse assessed as change in spontaneous activity at 3 to 30 mg/kg. Type of assay: functional, organism-based. The method in brief:
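Mice were habituated singly for 10 min in photocell activity cages and then dosed i.p. Diazepam was given in 10% propylene glycol. After 30 min, crossings were recorded for 15 min. n = 10–16, ANOVA then SNK.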

Assay [10] relates to Mus musculus. Description: […] of CF1 mouse assessed as reduction in step down latency at 0.85 mg/kg by passive avoidance test. Type of assay: functional.
The subject of assay [11] is Mus musculus. The assay is described as follows: Anxiolytic activity against CF1 mouse assessed as increase in number of head dips at 7.5 mg/kg after 30 mins by hole-board assay. Type of assay: functional, organism-based. Further details: dose 7.5 mg/kg. The essentials: as §1
In assay [12] the test system is Mus musculus. The assay is described as follows: Effect on long term memory of CF1 mouse assessed as reduction in latency during aquisition at 100 mg/kg by passive avoidance test. The class given is functional. The method in brief: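 Step-down inhibitory avoidance in male CF1 mice with i.p. dosing 30 min before training. Stepping down during training gave a 0.3 mA scrambled foot shock for 15 s. The latency to step down during training was recorded, with no exclusion criterion applied. N = 20 per group; values are median (interquartile range).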

Structures are written as SMILES. Calls of active or inactive are those of the source.

As to `COC(=O)C1=CO[C@@H](O[C@H]2O[C@H](CO)[C@@H](O)[C@H](O)[C@H]2O)[C@@H]2C([C@@H]3NCCc4c3[nH]c3ccccc43)=CC[C@H]12` [PSYCHOLLATINE], the result in the assay with Mus musculus [1], with Mus musculus [2], in the assay on Mus musculus [3], with Mus musculus [4], in the assay with Mus musculus [6] and with Mus musculus [11] was Active. Further, the outcome in the assay on Mus musculus [5] and in the assay with Mus musculus [9] was inactive. Further, the Activity was 12.8 s in the assay with Mus musculus [7], 13.1 s with Mus musculus [8], 8.3 s in the assay on Mus musculus [10] and 5 s in the assay with Mus musculus [12].

The record behind these values is ChEMBL document CHEMBL1158703, “Psychopharmacological profile of the alkaloid psychollatine as a 5HT2A/C serotonin modulator” (2005).
